Measurements reported in ChEMBL document CHEMBL1154352, “Toll-like receptor 7 selective synthetic oligoribonucleotide agonists: synthesis and structure-activity relationship studies” (J Med Chem, 2009).
Calls of active or inactive are those of the source. The calls are words filed in the database; no cut-off is given here.

What was measured:
[1] = biological target: Toll-like receptor 3 (Homo sapiens) (UniProt O15455); assay: Activation of human TLR3 expressed in HEK293 assessed as induction of NF-kappaB activity reporter gene assay; assay type: cell-based
[2] = Metabolic stability in human serum assessed as full length product remaining after 10 mins by HPLC; assay type: ADME, cell-free; settings: read-out: Stability
Procedure, shortened: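 About 0.5 A260 units compound in 1% human serum in PBS, 37 °C; aliquot taken at 10 min, analysed by anion-exchange HPLC for percent intact full-length product.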

[3] = system: PBMC; assay: Immunomodulatory activity in human PBMC assessed as induction of IL12 at 100 ug/ml after 24 hrs; assay type: functional, cell-based
Procedure, shortened: (§1)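 Human PBMCs plated at 5 × 10^6 cells/mL; compounds dissolved in PBS added at various concentrations, 37 °C for 24 h. Supernatant cytokines/chemokines quantified with human Luminex multiplex kit.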

[4] = system: PBMC; assay: Immunomodulatory activity in human PBMC assessed as induction of TNFalpha at 100 ug/ml after 24 hrs; assay type: functional, cell-based; procedure, shortened: as §1
[5] = system: PBMC; assay: Immunomodulatory activity in human PBMC assessed as induction of IFN-alpha at 100 ug/ml after 24 hrs
[6] = system: Splenocyte; assay: Immunomodulatory activity in C57BL/6 mouse splenocytes bearing TLR7 receptor assessed as IL6 release at 100 ug/ml after 24 hrs by ELISA; assay type: functional, cell-based
Procedure, shortened: (§2)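 C57BL/6 splenocytes in RPMI 1640 with 10% FBS, penicillin/streptomycin, 2 mM L-glutamine, plated at 5 × 10^6 cells/mL; compounds in PBS added, 37 °C for 24 h. Supernatant IL-12 and IL-6 by ELISA; representative of three independent experiments.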

[7] = biological target: T1, Toll-like receptor 9 (Mus musculus) (UniProt Q9EQU3); assay: Activation of mouse TLR9 expressed in HEK293 assessed as induction of NF-kappaB activity reporter gene assay; assay type: cell-based
T1 sequence (whole entry): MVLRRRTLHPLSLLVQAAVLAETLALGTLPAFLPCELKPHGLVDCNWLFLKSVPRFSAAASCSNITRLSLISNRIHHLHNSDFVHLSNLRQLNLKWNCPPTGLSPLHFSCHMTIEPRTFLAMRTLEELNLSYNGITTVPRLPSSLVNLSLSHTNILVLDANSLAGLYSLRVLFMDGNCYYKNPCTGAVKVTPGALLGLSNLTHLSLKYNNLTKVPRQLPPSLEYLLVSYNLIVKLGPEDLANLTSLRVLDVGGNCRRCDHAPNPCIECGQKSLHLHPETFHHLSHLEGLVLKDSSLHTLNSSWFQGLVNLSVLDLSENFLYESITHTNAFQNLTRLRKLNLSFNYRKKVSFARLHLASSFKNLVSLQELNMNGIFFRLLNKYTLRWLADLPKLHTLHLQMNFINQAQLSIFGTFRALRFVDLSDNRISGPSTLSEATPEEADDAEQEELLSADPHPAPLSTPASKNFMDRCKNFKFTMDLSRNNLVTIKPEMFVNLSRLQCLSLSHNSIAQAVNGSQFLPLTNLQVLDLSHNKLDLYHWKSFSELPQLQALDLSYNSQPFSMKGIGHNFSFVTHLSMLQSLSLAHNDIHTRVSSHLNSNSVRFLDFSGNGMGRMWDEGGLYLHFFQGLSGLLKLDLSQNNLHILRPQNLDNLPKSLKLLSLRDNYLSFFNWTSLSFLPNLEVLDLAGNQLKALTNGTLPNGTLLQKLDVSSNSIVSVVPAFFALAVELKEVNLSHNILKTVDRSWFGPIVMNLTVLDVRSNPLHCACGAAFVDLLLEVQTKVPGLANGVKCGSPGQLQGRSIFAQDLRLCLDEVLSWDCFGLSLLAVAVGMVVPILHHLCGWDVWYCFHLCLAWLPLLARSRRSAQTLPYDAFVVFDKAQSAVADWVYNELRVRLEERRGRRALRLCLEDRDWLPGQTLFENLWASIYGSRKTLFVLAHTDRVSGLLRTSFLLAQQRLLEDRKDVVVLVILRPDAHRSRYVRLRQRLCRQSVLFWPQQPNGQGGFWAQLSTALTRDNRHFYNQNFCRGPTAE

[8] = biological target: T2, Toll-like receptor 8 (Homo sapiens) (UniProt Q9NR97); assay: Activation of human TLR8 expressed in HEK293XL assessed as fold induction of NF-kappaB activity at 50 ug/ml after 18 hrs by reporter gene assay relative to control
T2 sequence (whole entry): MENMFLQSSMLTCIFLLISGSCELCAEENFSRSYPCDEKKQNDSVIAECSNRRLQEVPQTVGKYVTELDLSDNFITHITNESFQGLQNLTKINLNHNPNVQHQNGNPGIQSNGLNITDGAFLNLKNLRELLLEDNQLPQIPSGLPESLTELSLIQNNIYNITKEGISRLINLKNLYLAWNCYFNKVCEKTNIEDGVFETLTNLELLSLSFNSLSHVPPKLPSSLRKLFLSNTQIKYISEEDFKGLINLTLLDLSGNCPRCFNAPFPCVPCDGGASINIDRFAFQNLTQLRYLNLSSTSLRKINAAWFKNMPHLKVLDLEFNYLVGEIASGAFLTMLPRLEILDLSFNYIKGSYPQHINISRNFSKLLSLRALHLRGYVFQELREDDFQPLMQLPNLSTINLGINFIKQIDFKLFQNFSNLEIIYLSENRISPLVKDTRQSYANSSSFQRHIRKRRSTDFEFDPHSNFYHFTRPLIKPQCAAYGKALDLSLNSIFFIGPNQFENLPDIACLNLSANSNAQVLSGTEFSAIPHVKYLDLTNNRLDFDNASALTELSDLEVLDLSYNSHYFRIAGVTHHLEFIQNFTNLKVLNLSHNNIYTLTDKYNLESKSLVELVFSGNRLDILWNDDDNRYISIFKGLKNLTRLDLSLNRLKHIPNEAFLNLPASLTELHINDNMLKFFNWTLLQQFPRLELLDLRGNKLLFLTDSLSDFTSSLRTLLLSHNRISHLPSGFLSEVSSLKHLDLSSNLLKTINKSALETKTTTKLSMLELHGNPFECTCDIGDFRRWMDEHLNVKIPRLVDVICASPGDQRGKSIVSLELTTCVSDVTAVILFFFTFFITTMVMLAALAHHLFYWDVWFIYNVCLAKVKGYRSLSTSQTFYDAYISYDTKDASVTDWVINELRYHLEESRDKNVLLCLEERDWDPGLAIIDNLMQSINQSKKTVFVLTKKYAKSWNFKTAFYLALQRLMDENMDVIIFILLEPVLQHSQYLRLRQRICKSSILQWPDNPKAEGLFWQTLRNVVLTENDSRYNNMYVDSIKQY
Procedure, shortened: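 HEK293 cells stably expressing human TLR7 or TLR8, transiently transfected with SEAP reporter plasmid; medium replaced, SIMRA compounds added, 18 h incubation. Supernatant SEAP measured by QuantiBlue; expressed as fold increase in NF-κB activity over PBS control. Tabulated data at 50 μg/mL, representative of three independent experiments.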

[9] = system: Splenocyte; assay: Immunomodulatory activity in C57BL/6 mouse splenocytes bearing TLR7 receptor assessed as IL12 release at 100 ug/ml after 24 hrs by ELISA; assay type: functional, cell-based; procedure, shortened: as §2

Sequence of Toll-like receptor 3 (Homo sapiens) (O15455 whole entry): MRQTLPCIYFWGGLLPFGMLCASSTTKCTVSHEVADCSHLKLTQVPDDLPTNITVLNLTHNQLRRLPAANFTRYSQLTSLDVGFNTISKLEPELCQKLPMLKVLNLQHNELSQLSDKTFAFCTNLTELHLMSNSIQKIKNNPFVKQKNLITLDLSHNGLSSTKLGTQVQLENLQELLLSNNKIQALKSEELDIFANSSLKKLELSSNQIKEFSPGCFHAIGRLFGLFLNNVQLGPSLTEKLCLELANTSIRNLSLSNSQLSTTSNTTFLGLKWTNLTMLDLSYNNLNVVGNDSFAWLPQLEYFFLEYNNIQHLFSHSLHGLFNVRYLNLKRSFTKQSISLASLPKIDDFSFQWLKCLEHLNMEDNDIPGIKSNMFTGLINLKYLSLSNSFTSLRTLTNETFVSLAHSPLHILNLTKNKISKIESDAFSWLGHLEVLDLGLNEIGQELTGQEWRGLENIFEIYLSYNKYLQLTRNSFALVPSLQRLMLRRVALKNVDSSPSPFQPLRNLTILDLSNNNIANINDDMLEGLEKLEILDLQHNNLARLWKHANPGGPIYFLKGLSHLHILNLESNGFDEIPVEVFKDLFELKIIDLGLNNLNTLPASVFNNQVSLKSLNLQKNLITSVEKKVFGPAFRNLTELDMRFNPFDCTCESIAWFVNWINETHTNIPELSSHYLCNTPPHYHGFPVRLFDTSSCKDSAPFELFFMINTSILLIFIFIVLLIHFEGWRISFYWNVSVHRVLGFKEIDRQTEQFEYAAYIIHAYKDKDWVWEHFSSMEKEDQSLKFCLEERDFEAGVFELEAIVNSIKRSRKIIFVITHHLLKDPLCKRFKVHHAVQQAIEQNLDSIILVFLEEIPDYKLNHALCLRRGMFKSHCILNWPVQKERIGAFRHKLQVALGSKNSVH

Row | Activity [1] | remaining at 10 min [2] [%] | Activity [6] | Activity [7] | fold change (FC) [8] | Activity [9] | SMILES | Activity [3] [pg/mL] | Activity [4] [pg/mL] | IFN-alpha [5] [pg/mL]
1 | inactive | 86 | Active | inactive | 2.1 | Active | Nc1ccn([C@@H]2O[C@H](COP(=O)(S)O[C@H]3[C@@H](O)[C@H](n4cnc5c(N)ncnc54)O[C@@H]3CO)[C@@H](OP(=O)(S)OC[C@H]3O[C@@H](n4ccc(=O)[nH]c4=O)[C@H](O)[C@@H]3OP(=O)(S)OC[C@H]3O[C@@H](n4ccc(=O)[nH]c4=O)[C@H](O)[C@@H]3OP(=O)(S)OC[C@H]3O[C@@H](n4ccc5c(=O)[nH]c(N)nc54)[C@H](O)[C@@H]3OP(=O)(S)OC[C@H]3O[C@@H](n4cnc5c(N)ncnc54)[C@H](O)[C@@H]3OP(=O)(S)OC[C@H]3O[C@@H](n4ccc(N)nc4=O)[C@H](O)[C@@H]3OP(=O)(S)OC[C@H]3O[C@@H](n4ccc5c(=O)[nH]c(N)nc54)[C@H](O)[C@@H]3OP(=O)(S)OC[C@H]3O[C@@H](n4cnc5c(N)ncnc54)[C@H](O)[C@@H]3OP(=O)(S)OC[C@H]3O[C@@H](n4ccc(=O)[nH]c4=O)[C@H](O)[C@@H]3OP(=O)(S)OC[C@H]3O[C@@H](n4ccc(=O)[nH]c4=O)[C@H](O)[C@@H]3OP(=O)(S)OCC(O)COP(=O)(S)O[C@H]3[C@@H](O)[C@H](n4ccc(=O)[nH]c4=O)O[C@@H]3COP(=O)(S)O[C@H]3[C@@H](O)[C@H](n4ccc(=O)[nH]c4=O)O[C@@H]3COP(=O)(S)O[C@H]3[C@@H](O)[C@H](n4cnc5c(N)ncnc54)O[C@@H]3COP(=O)(S)O[C@H]3[C@@H](O)[C@H](n4ccc5c(=O)[nH]c(N)nc54)O[C@@H]3COP(=O)(S)O[C@H]3[C@@H](O)[C@H](n4ccc(N)nc4=O)O[C@@H]3COP(=O)(S)O[C@H]3[C@@H](O)[C@H](n4cnc5c(N)ncnc54)O[C@@H]3COP(=O)(S)O[C@H]3[C@@H](O)[C@H](n4ccc5c(=O)[nH]c(N)nc54)O[C@@H]3COP(=O)(S)O[C@H]3[C@@H](O)[C@H](n4ccc(=O)[nH]c4=O)O[C@@H]3COP(=O)(S)O[C@H]3[C@@H](O)[C@H](n4ccc(=O)[nH]c4=O)O[C@@H]3COP(=O)(S)O[C@H]3[C@@H](O)[C@H](n4ccc(N)nc4=O)O[C@@H]3COP(=O)(S)O[C@H]3[C@@H](O)[C@H](n4cnc5c(N)ncnc54)O[C@@H]3CO)[C@H]2O)c(=O)n1 (stereo partly drawn) | 394 | 115 | 233
2 | inactive | 87 | Active | inactive | 0.4 | Active | Nc1ccn([C@@H]2O[C@H](COP(=O)(S)O[C@H]3[C@@H](O)[C@H](n4cnc5c(N)ncnc54)O[C@@H]3COP(=O)(S)O[C@H]3[C@@H](O)[C@H](n4cnc5c(N)ncnc54)O[C@@H]3CO)[C@@H](OP(=O)(S)OC[C@H]3O[C@@H](n4ccc(=O)[nH]c4=O)[C@H](O)[C@@H]3OP(=O)(S)OC[C@H]3O[C@@H](n4ccc5c(=O)[nH]c(N)nc54)[C@H](O)[C@@H]3OP(=O)(S)OC[C@H]3O[C@@H](n4cnc5c(N)ncnc54)[C@H](O)[C@@H]3OP(=O)(S)OC[C@H]3O[C@@H](n4ccc(N)nc4=O)[C@H](O)[C@@H]3OP(=O)(S)OC[C@H]3O[C@@H](n4ccc5c(=O)[nH]c(N)nc54)[C@H](O)[C@@H]3OP(=O)(S)OC[C@H]3O[C@@H](n4ccc(N)nc4=O)[C@H](O)[C@@H]3OP(=O)(S)OC[C@H]3O[C@@H](n4ccc(=O)[nH]c4=O)[C@H](O)[C@@H]3OP(=O)(S)OC[C@H]3O[C@@H](n4ccc(=O)[nH]c4=O)[C@H](O)[C@@H]3OP(=O)(S)OCC(O)COP(=O)(S)O[C@H]3[C@@H](O)[C@H](n4ccc(=O)[nH]c4=O)O[C@@H]3COP(=O)(S)O[C@H]3[C@@H](O)[C@H](n4ccc(=O)[nH]c4=O)O[C@@H]3COP(=O)(S)O[C@H]3[C@@H](O)[C@H](n4ccc(N)nc4=O)O[C@@H]3COP(=O)(S)O[C@H]3[C@@H](O)[C@H](n4ccc5c(=O)[nH]c(N)nc54)O[C@@H]3COP(=O)(S)O[C@H]3[C@@H](O)[C@H](n4ccc(N)nc4=O)O[C@@H]3COP(=O)(S)O[C@H]3[C@@H](O)[C@H](n4cnc5c(N)ncnc54)O[C@@H]3COP(=O)(S)O[C@H]3[C@@H](O)[C@H](n4ccc5c(=O)[nH]c(N)nc54)O[C@@H]3COP(=O)(S)O[C@H]3[C@@H](O)[C@H](n4ccc(=O)[nH]c4=O)O[C@@H]3COP(=O)(S)O[C@H]3[C@@H](O)[C@H](n4ccc(N)nc4=O)O[C@@H]3COP(=O)(S)O[C@H]3[C@@H](O)[C@H](n4cnc5c(N)ncnc54)O[C@@H]3COP(=O)(S)O[C@H]3[C@@H](O)[C@H](n4cnc5c(N)ncnc54)O[C@@H]3CO)[C@H]2O)c(=O)n1 (stereo partly drawn) | 250 | 20.3 | 292
